Experimental data reported in ChEMBL document CHEMBL5303300, “EUbOPEN Chemogenomics Library - Multiplex” (2023).
“And” between values parts separate entries of the source, which are not always exact repeats. Identical values can stand only once.

System: U2OS
Assay: Multiplex assay against U2OS
Format: toxicity, cell-based
Details: human, number of replicates 2
Outline: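 Tubulin, mitochondrial-mass and membrane-permeability phenotypes are per cents of healthy-nucleus cells. Cells were gated by CellPathfinder machine learning into Hoechst high-intensity objects or normal cells, normal cells into healthy, pyknosed or fragmented nuclei, and pyknosed cells into mitotic or apoptotic. Before that, live cells stained at seeding with Hoechst33342, BioTracker Green Microtubule Cytoskeleton Dye, MitoTracker Red and Annexin V Alexa Fluor 680 were imaged on a CQ1 microscope at 37°C and 5% CO2 after compound addition.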

[1] = 12 h, 10 µM, compound concentration 10 uM
[2] = 24 h, 10 µM, compound concentration 10 uM
[3] = 48 h, 10 µM, compound concentration 10 uM
[4] = 12 h, 1 µM, compound concentration 1 uM
[5] = 24 h, 1 µM, compound concentration 1 uM
[6] = 48 h, 1 µM, compound concentration 1 uM

SMILES: CN[C@@H]1C[C@H]2O[C@@](C)([C@@H]1OC)n1c3ccccc3c3c4c(c5c6ccccc6n2c5c31)C(=O)NC4 [STAUROSPORINE]
- Population Apoptotic (%) [1]: 40% and 72% and 59% and 58%
- Population Fragmented Nuclei (%) [1]: 50% and 34% and 30%
- Population Hoechst High Intensity Objects (%) [1]: 3% and 0%
- Population Membrane Permeable-Phenotype (%) [1]: 66% and 53% and 62% and 43%
- Population Mitochondria Different-Phenotype (%) [1]: 66% and 53% and 51% and 68%
- Population Mitotic Cells (%) [1]: 41% [middle of 4 runs]
- Population Normal (%) [1]: 96% and 100%
- Population Pyknosed Nuclei (%) [1]: 38% and 46% and 61% and 63%
- Population Tubulin-Different-Phenotype (%) [1]: 73% [middle of 4 runs]
- Population Apoptotic (%) [2]: 70% and 85% and 89%
- Population Fragmented Nuclei (%) [2]: 45% and 26% and 27% and 40%
- Population Healthy Nuclei (%) [2]: 5% and 3% and 4% and 8%
- Population Hoechst High Intensity Objects (%) [2]: 0% and 1%
- Population Mitochondria Different-Phenotype (%) [2]: 100% and 57% and 75% and 80%
- Population Mitotic Cells (%) [2]: 30% and 14% and 10%
- Population Normal (%) [2]: 100% and 98%
- Population Pyknosed Nuclei (%) [2]: 50% and 70% and 68%
- Population Tubulin-Different-Phenotype (%) [2]: 100% and 85% and 40%
- Population Apoptotic (%) [3]: 86% and 87% and 88% and 91%
- Population Healthy Nuclei (%) [3]: 6% and 5% and 4%
- Population Hoechst High Intensity Objects (%) [3]: 0%
- Population Membrane Permeable-Phenotype (%) [3]: 100% and 90% and 85%
- Population Mitochondria Different-Phenotype (%) [3]: 100% and 60% and 71%
- Population Mitotic Cells (%) [3]: 13% and 12% and 8%
- Population Normal (%) [3]: 100%
- Population Pyknosed Nuclei (%) [3]: 60% and 50% and 80% and 73%
- Population Tubulin-Different-Phenotype (%) [3]: 100% and 85%

SMILES: CN(C)CC#Cc1ccc2[nH]c3c(c2c1)-c1nc(N)ncc1CCC3
- Population Apoptotic (%) [4]: 100% and 38%
- Population Fragmented Nuclei (%) [4]: 30% and 13%
- Population Healthy Nuclei (%) [4]: 61% and 68%
- Population Hoechst High Intensity Objects (%) [4]: 3% and 0%
- Population Membrane Permeable-Phenotype (%) [4]: 5% and 1%
- Population Mitochondria Different-Phenotype (%) [4]: 2% and 1%
- Population Normal (%) [4]: 96% and 99%
- Population Pyknosed Nuclei (%) [4]: 7% and 17%
- Population Tubulin-Different-Phenotype (%) [4]: 61% and 84%
- Population Apoptotic (%) [1]: 50% and 17%
- Population Healthy Nuclei (%) [1]: 33% and 56%
- Population Hoechst High Intensity Objects (%) [1]: 0%
- Population Membrane Permeable-Phenotype (%) [1]: 10% and 5%
- Population Mitochondria Different-Phenotype (%) [1]: 0% and 4%
- Population Mitotic Cells (%) [1]: 50% and 82%
- Population Normal (%) [1]: 100% and 99%
- Population Tubulin-Different-Phenotype (%) [1]: 20% and 47%
- Population Apoptotic (%) [5]: 75% and 53%
- Population Fragmented Nuclei (%) [5]: 30% and 17%
- Population Healthy Nuclei (%) [5]: 57% and 58%
- Population Hoechst High Intensity Objects (%) [5]: 1% and 0%
- Population Membrane Permeable-Phenotype (%) [5]: 0% and 3%
- Population Mitochondria Different-Phenotype (%) [5]: 0% and 1%
- Population Mitotic Cells (%) [5]: 25% and 46%
- Population Normal (%) [5]: 98% and 99%
- Population Pyknosed Nuclei (%) [5]: 12% and 23%
- Population Tubulin-Different-Phenotype (%) [5]: 58% and 82%
- Population Apoptotic (%) [2]: 66% and 24%
- Population Healthy Nuclei (%) [2]: 31% and 39%
- Population Hoechst High Intensity Objects (%) [2]: 0%
- Population Membrane Permeable-Phenotype (%) [2]: 27% and 15%
- Population Mitochondria Different-Phenotype (%) [2]: 9% and 4%
- Population Mitotic Cells (%) [2]: 33% and 75%
- Population Normal (%) [2]: 100% and 99%
- Population Tubulin-Different-Phenotype (%) [2]: 45% and 49%
- Population Apoptotic (%) [6]: 45% and 69%
- Population Fragmented Nuclei (%) [6]: 37% and 13%
- Population Healthy Nuclei (%) [6]: 52% and 69%
- Population Hoechst High Intensity Objects (%) [6]: 0%
- Population Membrane Permeable-Phenotype (%) [6]: 7% and 3%
- Population Mitochondria Different-Phenotype (%) [6]: 5% and 0%
- Population Mitotic Cells (%) [6]: 54% and 30%
- Population Normal (%) [6]: 99% and 100%
- Population Pyknosed Nuclei (%) [6]: 11% and 17%
- Population Tubulin-Different-Phenotype (%) [6]: 67% and 77%
- Population Apoptotic (%) [3]: 50%
- Population Healthy Nuclei (%) [3]: 19% and 48%
- Population Hoechst High Intensity Objects (%) [3]: 0%
- Population Membrane Permeable-Phenotype (%) [3]: 20% and 28%
- Population Mitochondria Different-Phenotype (%) [3]: 0% and 2%
- Population Mitotic Cells (%) [3]: 50% and 49%
- Population Normal (%) [3]: 100% and 99%
- Population Tubulin-Different-Phenotype (%) [3]: 20% and 45%

SMILES: CCN1CCN(Cc2ccc(C(=O)Nc3ccc(C)c(Oc4ccc5c(c4)CC(=O)N5)c3)cc2C(F)(F)F)CC1.Cl.Cl
- Population Apoptotic (%) [4]: 50%
- Population Healthy Nuclei (%) [4]: 82% and 64%
- Population Hoechst High Intensity Objects (%) [4]: 0% and 3%
- Population Membrane Permeable-Phenotype (%) [4]: 0%
- Population Mitochondria Different-Phenotype (%) [4]: 4% and 0%
- Population Mitotic Cells (%) [4]: 50%
- Population Normal (%) [4]: 100% and 96%
- Population Pyknosed Nuclei (%) [4]: 12% and 19%
- Population Tubulin-Different-Phenotype (%) [4]: 60% and 40%
- Population Apoptotic (%) [1]: 42% and 45%
- Population Fragmented Nuclei (%) [1]: 15% and 8%
- Population Healthy Nuclei (%) [1]: 57% and 69%
- Population Hoechst High Intensity Objects (%) [1]: 1% and 0%
- Population Membrane Permeable-Phenotype (%) [1]: 33% and 14%
- Population Mitochondria Different-Phenotype (%) [1]: 46%
- Population Mitotic Cells (%) [1]: 57% and 54%
- Population Normal (%) [1]: 98% and 100%
- Population Pyknosed Nuclei (%) [1]: 26% and 22%
- Population Tubulin-Different-Phenotype (%) [1]: 83% and 81%
- Population Apoptotic (%) [5]: 66% and 63%
- Population Fragmented Nuclei (%) [5]: 5% and 2%
- Population Healthy Nuclei (%) [5]: 71% and 81%
- Population Hoechst High Intensity Objects (%) [5]: 2% and 0%
- Population Membrane Permeable-Phenotype (%) [5]: 0%
- Population Mitochondria Different-Phenotype (%) [5]: 7% and 3%
- Population Mitotic Cells (%) [5]: 33% and 36%
- Population Normal (%) [5]: 97% and 100%
- Population Pyknosed Nuclei (%) [5]: 23% and 15%
- Population Tubulin-Different-Phenotype (%) [5]: 51% and 64%
- Population Apoptotic (%) [2]: 65% and 64%
- Population Fragmented Nuclei (%) [2]: 12% and 8%
- Population Healthy Nuclei (%) [2]: 54% and 64%
- Population Hoechst High Intensity Objects (%) [2]: 0%
- Population Membrane Permeable-Phenotype (%) [2]: 29% and 26%
- Population Mitochondria Different-Phenotype (%) [2]: 76% and 74%
- Population Mitotic Cells (%) [2]: 35%
- Population Normal (%) [2]: 100%
- Population Pyknosed Nuclei (%) [2]: 32% and 27%
- Population Tubulin-Different-Phenotype (%) [2]: 61% and 86%
- Population Apoptotic (%) [6]: 78% and 66%
- Population Fragmented Nuclei (%) [6]: 4% and 1%
- Population Healthy Nuclei (%) [6]: 72% and 85%
- Population Hoechst High Intensity Objects (%) [6]: 1% and 0%
- Population Membrane Permeable-Phenotype (%) [6]: 4% and 1%
- Population Mitochondria Different-Phenotype (%) [6]: 2% and 1%
- Population Mitotic Cells (%) [6]: 21% and 33%
- Population Normal (%) [6]: 98% and 99%
- Population Pyknosed Nuclei (%) [6]: 22% and 13%
- Population Tubulin-Different-Phenotype (%) [6]: 59% and 70%
- Population Apoptotic (%) [3]: 83% and 80%
- Population Fragmented Nuclei (%) [3]: 9% and 10%
- Population Healthy Nuclei (%) [3]: 29% and 49%
- Population Hoechst High Intensity Objects (%) [3]: 1% and 0%
- Population Membrane Permeable-Phenotype (%) [3]: 66% and 31%
- Population Mitochondria Different-Phenotype (%) [3]: 60% and 81%
- Population Mitotic Cells (%) [3]: 16% and 19%
- Population Normal (%) [3]: 98% and 99%
- Population Pyknosed Nuclei (%) [3]: 60% and 40%
- Population Tubulin-Different-Phenotype (%) [3]: 80% and 81%
